Results: ChEMBL document CHEMBL1143308, “Spiro-piperidine azetidinones as potent TRPV1 antagonists” (Bioorg Med Chem Lett, 2009)
≈ marks a conversion by molar mass, not a printed value. Blank lines part the entries; values can stand above or below the compound they belong to. Calls of active or inactive are those of the source. The calls are words filed in the database; no cut-off is given here.

Legend:
[1] = molecular target: T1, Transient receptor potential cation channel subfamily V member 1 (Homo sapiens, UniProt Q8NER1); experiment: Antagonist activity at TRPV1 expressed in HEK293 cells assessed as inhibition of capsaicin-induced activation by FLIPR assay; format: functional, cell-based
T1 sequence (Q8NER1 whole entry): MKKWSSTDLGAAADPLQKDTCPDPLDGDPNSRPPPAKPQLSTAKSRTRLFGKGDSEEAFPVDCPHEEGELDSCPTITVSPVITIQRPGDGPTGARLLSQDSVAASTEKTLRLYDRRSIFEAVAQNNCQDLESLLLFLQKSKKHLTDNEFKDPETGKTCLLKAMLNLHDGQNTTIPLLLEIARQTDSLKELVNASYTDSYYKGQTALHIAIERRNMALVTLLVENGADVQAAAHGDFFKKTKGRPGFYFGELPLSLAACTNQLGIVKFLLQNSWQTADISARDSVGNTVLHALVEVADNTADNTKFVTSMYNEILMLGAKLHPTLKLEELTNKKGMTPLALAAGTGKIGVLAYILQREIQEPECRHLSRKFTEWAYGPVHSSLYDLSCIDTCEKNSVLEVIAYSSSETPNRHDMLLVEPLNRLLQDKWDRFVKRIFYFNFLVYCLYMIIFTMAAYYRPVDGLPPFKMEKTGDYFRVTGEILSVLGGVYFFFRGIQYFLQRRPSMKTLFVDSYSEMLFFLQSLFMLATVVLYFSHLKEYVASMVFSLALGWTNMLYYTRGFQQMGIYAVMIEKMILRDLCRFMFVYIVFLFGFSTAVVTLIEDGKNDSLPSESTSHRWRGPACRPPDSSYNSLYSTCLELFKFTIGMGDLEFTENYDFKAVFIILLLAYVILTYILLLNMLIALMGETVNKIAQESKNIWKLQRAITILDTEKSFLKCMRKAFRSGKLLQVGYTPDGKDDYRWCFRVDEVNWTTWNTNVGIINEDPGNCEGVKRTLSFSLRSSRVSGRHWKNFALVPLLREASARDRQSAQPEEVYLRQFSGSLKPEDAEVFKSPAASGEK
Procedure, shortened: (§1)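 FLIPR calcium-flux run at 37 °C in a HEK293 line stably transfected with TRPV1. Channel activated by capsaicin or by PMA, and the IC50 is taken against each agonist. Compounds dissolved in DMSO, with DMSO alone as the vehicle control.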

[2] = molecular target: T1, Transient receptor potential cation channel subfamily V member 1; experiment: Antagonist activity at TRPV1 expressed in HEK293 cells assessed as inhibition of PMA-induced activation by FLIPR assay; format: functional, cell-based; procedure, shortened: as §1
[3] = AUC (0 to 6 hrs) in rat at 10 mg/kg, po; format: ADME, organism-based; set-up: time < 6 hr, dose 10 mg/kg, route oral; conditions: plasma
Procedure, shortened: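 Rat pharmacokinetics: oral dosing at 10 mpk in 20% HPBCD vehicle; AUC taken over 0–6 h.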

[4] = Stability in pH 7.4 buffer assessed as formation of 1-(tert-butoxycarbonyl)-3-(phenyl(phenylamino)methyl)azetidine-3-carboxylic acid after 2 hrs; format: physicochemical; conditions: pH 7.4, 2 h
Procedure, shortened: (§2)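 Compound held in pH 7.4 buffer spiked with 0.1 M NaSMe and methylamine to mimic plasma nucleophiles. Followed by LC–MS for up to 24 h, tracking loss of parent and appearance of the ring-opened amino acid.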

[5] = molecular target: T1, Transient receptor potential cation channel subfamily V member 1; experiment: Antagonist activity at TRPV1 expressed in HEK293 cells assessed as inhibition of capsaicin-induced activation at 10 uM by FLIPR assay; format: functional, cell-based; set-up: scale not given: the % may be the effect or the level left
Procedure, shortened: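 TRPV1 FLIPR run at 37 °C in stably transfected HEK293 cells, capsaicin-activated. Percent inhibition measured with test compound at a single concentration of 10 µM, from DMSO solution, with a DMSO vehicle control.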

[6] = Aqueous solubility of the compound; format: physicochemical; conditions: buffer
[7] = Half life in iv dosed rat; format: ADME, organism-based; conditions: in vivo
Procedure, shortened: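 Rat dosed intravenously as an add-on to the oral PK study (10 mpk oral in 20% HPBCD); terminal half-life from the iv arm.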

[8] = Oral bioavailability in rat at 10 mg/kg; format: ADME, organism-based; conditions: in vivo
[9] = Stability in pH 7.4 buffer after 24 hrs; format: physicochemical; conditions: pH 7.4, 24 h; procedure, shortened: as §2

Structure (SMILES): CC(C)(C)[C@H]1CC[C@@H](NC(=O)N2CCC3(CC2)C(=O)N(c2ccccc2)[C@H]3c2ccccc2)CC1
IC50 [1]: 0.528 µM
IC50 [2]: 0.232 µM

Structure (SMILES): CC(C)(C)OC(=O)N1CC2(C1)C(=O)N(c1ccccc1)C2c1ccccc1 (centres undefined)
Stability [4]: Unstable

Structure (SMILES): CC(C)(C)c1ccc(NC(=O)N2CCC3(CC2)CN(c2ccccc2)C3=O)cc1
IC50 [1]: 0.08 µM
IC50 [2]: 0.059 µM

Structure (SMILES): O=C(Nc1ccc(C(F)(F)F)cc1)N1CCC2(CC1)C(=O)N(c1ccccn1)[C@@H]2c1ccccc1
Activity [5]: 83%

Structure (SMILES): O=C(Nc1ccc(C(F)(F)F)cc1)N1CCC2(CC1)C(=O)N(c1ccccn1)[C@H]2c1ccccc1
AUC(0-t) at 6 h [3]: 2500 ng·h/mL
IC50 [1]: 0.013 µM
half-life [7]: 2.5 h
bioavailability [8]: 45%
solubility [6]: 0.3 µM (≈ 0.144 µg/mL)
IC50 [2]: 0.0085 µM

Structure (SMILES): CC(C)(C)[C@H]1CC[C@H](NC(=O)N2CCC3(CC2)C(=O)N(c2ccccc2)[C@H]3c2ccccc2)CC1
IC50 [1]: 0.049 µM
IC50 [2]: 0.032 µM

Structure (SMILES): CC(C)(C)c1ccc(NC(=O)N2CCC3(CC2)CN(c2ccccc2-c2ccccc2)C3=O)cc1
Activity [5]: 73%

Structure (SMILES): CC(C)(C)OC(=O)N1CCC2(CC1)C(=O)N(c1ccccc1)C2c1ccccc1 (centres undefined)
Stability [9]: Stable

Next, values leading:

AUC(0-t) at 6 h [3]: 44 ng·h/mL
IC50 [1]: 0.101 µM
IC50 [2]: 0.113 µM
Structure (SMILES): CC(C)c1ccc(NC(=O)N2CCC3(CC2)C(=O)N(c2ccccc2)C3c2ccccc2)cc1 (centres undefined)

IC50 [1]: 0.205 µM
IC50 [2]: 0.318 µM
Structure (SMILES): O=C(Nc1ccc(C(F)(F)F)cn1)N1CCC2(CC1)C(=O)N(c1ccccc1)C2c1ccccc1 (racemic)

AUC(0-t) at 6 h [3]: 49 ng·h/mL
IC50 [1]: 0.0094 µM
solubility [6]: 0.094 µM (≈ 0.044 µg/mL)
IC50 [2]: 0.012 µM
Structure (SMILES): CC(C)(C)c1ccc(NC(=O)N2CCC3(CC2)C(=O)N(c2ccccc2)[C@H]3c2ccccc2)cc1

IC50 [1]: 0.226 µM
Structure (SMILES): CC(C)(c1ccccc1)c1ccc(NC(=O)N2CCC3(CC2)C(=O)N(c2ccccc2)[C@H]3c2ccccc2)cc1

Activity [5]: 8.5%
Structure (SMILES): CC(C)(C)c1ccc(NC(=O)N2CCC3(CC2)C(=O)N(c2ccccc2)[C@@H]3c2ccccc2)cc1

Activity [5]: inactive
Structure (SMILES): CC(C)c1ccc(NC(=O)N2CCC3(CC2)C(=O)N(c2ccccc2)[C@@H]3c2ccccc2)cc1

AUC(0-t) at 6 h [3]: 1660 ng·h/mL
IC50 [1]: 0.085 µM
IC50 [2]: 0.103 µM
Structure (SMILES): O=C(Nc1ccc(C(F)(F)F)cc1)N1CCC2(CC1)C(=O)N(c1ccccc1)C2c1ccccc1 (racemic)

AUC(0-t) at 6 h [3]: 19 ng·h/mL
IC50 [1]: 0.081 µM
IC50 [2]: 0.043 µM
Structure (SMILES): CC(C)c1ccc(NC(=O)N2CCC3(CC2)C(=O)N(c2ccccc2)[C@H]3c2ccccc2)cc1
